Experimental findings from article PMC9050161 (RSC Advances, 2020) are described below.

One experiment deals with T1, UGT1A7 (Homo sapiens, UniProt Q9HAW7).
T1 sequence (Q9HAW7 26-530): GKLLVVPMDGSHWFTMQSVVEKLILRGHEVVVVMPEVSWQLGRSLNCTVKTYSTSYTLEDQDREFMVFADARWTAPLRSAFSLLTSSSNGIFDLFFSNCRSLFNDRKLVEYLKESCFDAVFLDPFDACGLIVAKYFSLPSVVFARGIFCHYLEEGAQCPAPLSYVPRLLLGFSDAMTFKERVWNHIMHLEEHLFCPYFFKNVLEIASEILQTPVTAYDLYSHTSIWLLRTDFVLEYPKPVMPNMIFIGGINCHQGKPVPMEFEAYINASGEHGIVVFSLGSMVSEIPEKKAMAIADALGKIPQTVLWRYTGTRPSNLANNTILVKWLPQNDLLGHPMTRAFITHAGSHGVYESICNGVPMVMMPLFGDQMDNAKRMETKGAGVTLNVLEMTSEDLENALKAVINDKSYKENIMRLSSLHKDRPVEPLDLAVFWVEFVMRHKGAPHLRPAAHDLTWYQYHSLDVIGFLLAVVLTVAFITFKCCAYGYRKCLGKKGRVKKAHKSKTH
The experiment is described as follows: Inhibition of UGT1A7. The experiment is classed as biochemical. The procedure, abridged: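 Recombinant human UGTs screened with probe substrates: β-estradiol for UGT1A1, propofol for 1A9, and 4-methylumbelliferone for 1A3, 1A6, 1A7, 1A8, 1A10, 2B4, 2B7, 2B10, 2B15 and 2B17. Incubated at 37 °C without (control) or with test compound at 1, 10 or 100 μM. Glucuronide formation measured relative to control; triplicate.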

Another experiment concerns the target MRP4 (Homo sapiens, UniProt O15439). The experiment is described as follows: M2 excretion in HeLa1A9 cells after shRNA knock-down of MRP4. The note with it: MRP4 silencing. The experiment is classed as cell-based. Put shortly: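 shRNA plasmid against BCRP, MRP1, MRP3 or MRP4 transfected into UGT1A9-expressing HeLa cells, then exposed to 5 μM test compound in HBSS. Medium sampled at 30–120 min with replacement; cells collected at 120 min. UHPLC gave extracellular and intracellular glucuronide, excretion rate, efflux clearance (excretion rate/intracellular concentration) and fraction metabolized (fmet), each compared with control. Triplicate.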

Sequence of MRP4 (O15439 whole entry): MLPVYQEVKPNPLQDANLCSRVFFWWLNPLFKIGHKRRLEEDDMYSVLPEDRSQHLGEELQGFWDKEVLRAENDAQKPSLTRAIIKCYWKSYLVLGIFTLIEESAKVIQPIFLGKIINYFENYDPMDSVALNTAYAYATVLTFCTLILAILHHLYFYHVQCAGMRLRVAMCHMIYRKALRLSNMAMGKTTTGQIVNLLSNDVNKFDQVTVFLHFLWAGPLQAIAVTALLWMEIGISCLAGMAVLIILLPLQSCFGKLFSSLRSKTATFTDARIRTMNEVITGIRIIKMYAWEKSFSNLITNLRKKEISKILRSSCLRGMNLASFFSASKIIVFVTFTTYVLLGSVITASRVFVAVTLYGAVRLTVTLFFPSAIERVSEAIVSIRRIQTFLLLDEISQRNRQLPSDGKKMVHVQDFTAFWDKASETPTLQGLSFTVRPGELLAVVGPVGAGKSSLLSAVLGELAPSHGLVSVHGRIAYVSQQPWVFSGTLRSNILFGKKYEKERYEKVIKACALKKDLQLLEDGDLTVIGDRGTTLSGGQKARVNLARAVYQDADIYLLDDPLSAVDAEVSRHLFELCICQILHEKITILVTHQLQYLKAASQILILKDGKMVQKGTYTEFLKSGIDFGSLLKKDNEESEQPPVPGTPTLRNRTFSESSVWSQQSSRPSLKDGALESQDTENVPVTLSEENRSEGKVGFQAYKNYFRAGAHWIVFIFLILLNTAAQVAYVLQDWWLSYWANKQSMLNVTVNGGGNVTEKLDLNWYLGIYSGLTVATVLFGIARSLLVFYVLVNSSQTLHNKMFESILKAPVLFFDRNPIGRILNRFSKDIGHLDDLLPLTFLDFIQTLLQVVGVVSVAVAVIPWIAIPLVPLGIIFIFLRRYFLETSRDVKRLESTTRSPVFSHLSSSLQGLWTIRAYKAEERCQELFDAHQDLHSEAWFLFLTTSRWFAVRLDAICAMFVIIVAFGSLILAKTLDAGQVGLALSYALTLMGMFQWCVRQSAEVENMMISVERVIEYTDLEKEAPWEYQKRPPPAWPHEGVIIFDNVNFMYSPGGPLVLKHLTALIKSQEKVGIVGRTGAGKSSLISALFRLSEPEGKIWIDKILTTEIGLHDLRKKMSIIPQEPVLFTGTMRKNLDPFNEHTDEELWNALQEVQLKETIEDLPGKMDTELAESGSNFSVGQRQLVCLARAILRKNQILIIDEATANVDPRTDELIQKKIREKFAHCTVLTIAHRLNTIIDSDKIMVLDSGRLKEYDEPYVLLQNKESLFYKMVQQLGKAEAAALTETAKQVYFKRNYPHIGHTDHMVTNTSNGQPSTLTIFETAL

For the compound `Oc1cccc(-c2nc(N3CCOCC3)c3oc4ncccc4c3n2)c1` [PI-103], on UGT1A7, the IC50 (as a rule, the concentration at which inhibition is half-maximal) came out at 6.25 ± 0.84 µM and the affinity corresponds to a Ki of 5.64 ± 0.6 µM. For the same compound, at UGT1A7 (UGT1A7, 4-MU), the Type of inhibition entry is given as “Noncompetitive”. Besides, the “decrease in fmet value of PI-103” value at MRP4 is recorded as 33.8%.
